Source: ChEMBL document CHEMBL1140884, “Oligodeoxyribonucleotide-based antagonists for Toll-like receptors 7 and 9” (2009)
The source made the active and inactive calls. No cut-off for these calls is given here.

Key:
[1] = biological target: T1, Toll-like receptor 9 (Mus musculus) (UniProt Q9EQU3); assay: Agonist activity at mouse TLR9 expressed in HEK293 cells assessed as activation of NF-kappaB at 10 ug/mL by SEAP reporter gene assay; format: functional, cell-based
T1 sequence (whole entry): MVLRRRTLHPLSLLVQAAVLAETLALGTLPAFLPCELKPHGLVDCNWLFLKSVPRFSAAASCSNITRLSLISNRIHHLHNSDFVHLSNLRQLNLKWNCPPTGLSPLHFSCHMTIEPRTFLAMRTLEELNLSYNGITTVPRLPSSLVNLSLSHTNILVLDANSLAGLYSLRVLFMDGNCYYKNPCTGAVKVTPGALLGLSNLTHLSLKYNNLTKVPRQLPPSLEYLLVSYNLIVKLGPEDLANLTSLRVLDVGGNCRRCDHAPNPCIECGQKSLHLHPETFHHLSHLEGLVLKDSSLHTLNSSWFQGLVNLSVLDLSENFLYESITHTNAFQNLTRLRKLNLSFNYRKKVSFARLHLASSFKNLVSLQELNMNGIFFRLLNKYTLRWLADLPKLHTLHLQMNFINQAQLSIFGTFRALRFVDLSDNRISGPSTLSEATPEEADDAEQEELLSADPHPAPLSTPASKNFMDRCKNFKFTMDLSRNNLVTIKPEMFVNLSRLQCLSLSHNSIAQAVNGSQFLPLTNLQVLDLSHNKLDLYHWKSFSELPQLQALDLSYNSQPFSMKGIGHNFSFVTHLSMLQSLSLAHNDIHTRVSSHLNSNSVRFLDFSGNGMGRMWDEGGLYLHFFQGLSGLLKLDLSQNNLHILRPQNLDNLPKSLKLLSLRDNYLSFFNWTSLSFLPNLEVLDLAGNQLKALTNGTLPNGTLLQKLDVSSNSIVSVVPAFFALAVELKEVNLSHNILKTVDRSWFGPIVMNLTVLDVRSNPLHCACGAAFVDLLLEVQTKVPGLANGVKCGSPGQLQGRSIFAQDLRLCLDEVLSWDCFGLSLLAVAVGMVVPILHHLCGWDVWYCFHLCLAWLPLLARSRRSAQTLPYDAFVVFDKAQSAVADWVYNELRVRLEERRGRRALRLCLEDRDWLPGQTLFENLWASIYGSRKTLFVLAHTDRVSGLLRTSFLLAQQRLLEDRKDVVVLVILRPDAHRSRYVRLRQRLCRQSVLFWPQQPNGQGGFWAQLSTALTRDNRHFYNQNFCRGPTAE
Procedure, shortened: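 HEK293 cells stably expressing mouse TLR9 were transiently transfected with a SEAP reporter for 6 h. Compounds were added at 10 µg/mL for 18 h. SEAP was read with Quanti-Blue substrate and expressed as fold change in NF-κB activity.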

[2] = biological target: T1, Toll-like receptor 9 (Mus musculus); assay: Antagonist activity at mouse TLR9 expressed in HEK293 cells assessed as inhibition of 5'-CTATCTGACGTTCTCTGT-3'-induced NF-kappaB activation by SEAP reporter gene assay; format: functional, cell-based
Procedure, shortened: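 Mouse TLR9-HEK293 cells were transfected with a SEAP reporter for 6 h. They were then stimulated for 18 h with agonist (0.25 or 0.5 µg/mL) plus increasing antagonist concentrations or set agonist:antagonist ratios. Quanti-Blue read-out, reported as % NF-κB activity with agonist alone as 100%.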

[3] = biological target: T1, Toll-like receptor 9 (Mus musculus); assay: Agonist activity at TLR9 in mouse J774 cells assessed as of NF-kappaB activation; format: functional, cell-based
Procedure, shortened: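 Murine J774 macrophages grown in DMEM with 10% FBS and plated at 5×10^6 cells/well. Nuclear extracts taken 1 h after agonist addition. NF-κB detected by EMSA on native polyacrylamide gels with autoradiography.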

[4] = biological target: T1, Toll-like receptor 9 (Mus musculus); assay: Antagonist activity at TLR9 in mouse J774 cells assessed as inhibition of LPS-induced NF-kappaB activation treated 1 hr before LPS induction; format: functional, cell-based
Procedure, shortened: (§1)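 J774 cells at 5×10^6 cells/well were preincubated with antagonist for 1 h. Agonist was then added: TLR9 agonist 1 µg/mL, an RNA-based TLR7/8 agonist, or LPS 100 ng/mL. Antagonist was used at 5–40 µg/mL or at the indicated agonist ratios. Nuclear extracts were taken 1 h after agonist and analysed by EMSA.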

[5] = biological target: T1, Toll-like receptor 9 (Mus musculus); assay: Antagonist activity at TLR9 in mouse J774 cells assessed as inhibition of 5'-TCTGACRTTCT-X-TCTTRCAGTCT-3'-induced NF-kappaB activation; format: functional, cell-based; procedure, shortened: as §1
Mus musculus [6] = assay: Inhibition of 5'-TCTGACRTTCT-X-TCTTRCAGTCT-3'-induced IL12 production in C57BL/6 mouse at 10 mg/kg, sc; format: functional, organism-based; set-up: dose 10 mg/kg
Procedure, shortened: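 C57BL/6 mice received antagonist or control 10 mg/kg sc, either with TLR9 agonist 0.25 mg/kg sc or up to 48 h before it. Serum IL-12 was measured 2 h after agonist. Two or three independent experiments; mean ± SEM, Student's t test versus PBS.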

Mus musculus [7] = assay: Inhibition of 5'-TCTGACRTTCT-X-TCTTRCAGTCT-3'-induced IL10 production in C57BL/6 mouse treated 72 hrs before induction at 10 mg/kg, sc; format: functional; conditions: C57BL/6, sc, route subcutaneous
Procedure, shortened: (§2)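 Female C57BL/6 mice (n=3) received antagonist 10 mg/kg sc in the right flank. After 72 h, TLR9 agonist 0.25 mg/kg sc was given in the left flank. Serum was taken 2 h after agonist and cytokines/chemokines were measured by Luminex multiplex assay. Representative of at least three experiments.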

Mus musculus [8] = assay: Inhibition of 5'-TCTGACRTTCT-X-TCTTRCAGTCT-3'-induced KC production in C57BL/6 mouse treated 72 hrs before induction at 10 mg/kg, sc; format: functional; conditions: C57BL/6, sc, route subcutaneous; procedure, shortened: as §2
Mus musculus [9] = assay: Inhibition of 5'-UGCUGUUCUG-X-GUCUUGUCGU-5'-induced IL12 production in C57BL/6 mouse treated 72 hrs before induction at 10 mg/kg, sc; format: functional; conditions: C57BL/6, sc, route subcutaneous
Procedure, shortened: (§3)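 Female C57BL/6 mice, 6-8 weeks, n = 3, given antagonist 10 mg/kg sc in the right flank. After 72 h, agonist given sc in the left flank: TLR7/8 RNA agonist at 50 mg/kg or TLR9 agonist at 0.25 mg/kg. Serum collected 2 h after agonist by retro-orbital bleeding; cytokines/chemokines by mouse 20-plex Luminex bead assay.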

Mus musculus [10] = assay: Inhibition of 5'-UGCUGUUCUG-X-GUCUUGUCGU-5'-induced MCP1 production in C57BL/6 mouse treated 72 hrs before induction at 10 mg/kg, sc; format: functional; conditions: C57BL/6, sc, route subcutaneous; procedure, shortened: as §3
Mus musculus [11] = assay: Inhibition of 5'-UGCUGUUCUG-X-GUCUUGUCGU-5'-induced KC production in C57BL/6 mouse treated 72 hrs before induction at 10 mg/kg, sc; format: functional; conditions: C57BL/6, sc, route subcutaneous; procedure, shortened: as §3
Mus musculus [12] = assay: Inhibition of 5'-TCTGACRTTCT-X-TCTTRCAGTCT-3'-induced IL12 production in C57BL/6 mouse treated 72 hrs before induction at 10 mg/kg, sc; format: functional; conditions: C57BL/6, sc, route subcutaneous; procedure, shortened: as §2
[13] = biological target: T1, Toll-like receptor 9 (Mus musculus); assay: Antagonist activity at mouse TLR9 expressed in HEK293 cells assessed as inhibition of 5'-TCTGACRTTCT-X-TCTTRCAGTCT-3'-induced NF-kappaB activation pretreated for 1 hr in presence of increasing levels of 5'-TCTGACRTTCT-X-TCTTRCAGTCT-3'; format: functional, cell-based
Procedure, shortened: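 In mouse TLR9-HEK293 cells with SEAP reporter, a fixed 10 µg/mL antagonist was combined with increasing TLR9 agonist concentrations for 18 h. Quanti-Blue SEAP read-out of NF-κB activity.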

Activity [1]: inactive
Activity [2]: Active
Activity [3]: inactive
Activity [4]: inactive
Activity [5]: Active
Activity [13]: inactive
Compound: CO[C@@H]1[C@H](OP(=O)(S)OC[C@H]2O[C@@H](n3ccc(N)nc3=O)C[C@@H]2OP(=O)(S)OC[C@H]2O[C@@H](n3ccc4c(=O)[nH]c(N)nc43)C[C@@H]2OP(=O)(S)OC[C@H]2O[C@@H](n3cc(C)c(=O)[nH]c3=O)C[C@@H]2OP(=O)(S)OC[C@H]2O[C@@H](n3cc(C)c(=O)[nH]c3=O)C[C@@H]2OP(=O)(S)OC[C@H]2O[C@@H](n3ccc(N)nc3=O)C[C@@H]2OP(=O)(S)OC[C@H]2O[C@@H](n3cc(C)c(=O)[nH]c3=O)C[C@@H]2OP(=O)(S)OC[C@H]2O[C@@H](n3ccc(N)nc3=O)C[C@@H]2OP(=O)(S)OC[C@H]2O[C@@H](n3cc(C)c(=O)[nH]c3=O)C[C@@H]2OP(=O)(S)OC[C@H]2O[C@@H](n3cnc4c(=O)[nH]c(N)nc43)C[C@@H]2OP(=O)(S)OC[C@H]2O[C@@H](n3cc(C)c(=O)[nH]c3=O)C[C@@H]2O)[C@@H](COP(=O)(S)O[C@H]2[C@@H](OC)[C@H](n3cnc4c(=O)[nH]c(N)nc43)O[C@@H]2COP(=O)(S)O[C@H]2C[C@H](n3cc(C)c(=O)[nH]c3=O)O[C@@H]2COP(=O)(S)O[C@H]2C[C@H](n3ccc(N)nc3=O)O[C@@H]2COP(=O)(S)O[C@H]2C[C@H](n3cc(C)c(=O)[nH]c3=O)O[C@@H]2COP(=O)(S)O[C@H]2C[C@H](n3cnc4c(N)ncnc43)O[C@@H]2COP(=O)(S)O[C@H]2C[C@H](n3cc(C)c(=O)[nH]c3=O)O[C@@H]2COP(=O)(S)O[C@@H]2C[C@@H](n3ccc(N)nc3=O)O[C@H]2CO)O[C@H]1n1cnc2c(N)ncnc21 (stereo partly drawn)
Activity (Mus musculus [6]): Active
inhibition in vivo at 10 mg/kg (Mus musculus [7]): ≥ 50%
inhibition in vivo at 10 mg/kg (Mus musculus [8]): ≥ 50%
inhibition in vivo at 10 mg/kg (Mus musculus [9]): ≥ 50%
inhibition in vivo at 10 mg/kg (Mus musculus [10]): ≥ 50%
inhibition in vivo at 10 mg/kg (Mus musculus [11]): ≥ 50%
inhibition in vivo at 10 mg/kg (Mus musculus [12]): ≥ 50%
